pIC50: −log10 of the molar value.
Legend:
Cytochrome P450 2C9 = Cytochrome P450 2C9 (Homo sapiens, UniProt P11712); test: Interaction with human cytochrome P450 isoform 2C9 expressed in baculovirus-insect cells; format: ADME
How it was run: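 Microsomes from baculovirus-insect cells expressing human CYP1A2, 2C9, 2C19, 2D6 or 3A4. Compound serially diluted with an NADPH-regenerating mix (16.3 μM NADP+, 0.83 mM glucose-6-phosphate, 0.83 mM MgCl2, 0.4 U/mL G6PDH). Pre-warmed 10 min at 37 °C, then isoform-specific substrate added in 0.35 M potassium phosphate pH 7.4. Fluorometric read-out; IC50 by nonlinear regression.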

[1] = Maximal concentration in rats after 0.5 mg/kg oral dose; format: ADME, organism-based; parameters: dose 0.5 mg/kg, route oral; settings: rat, in vivo
[2] = Area under curve after administration to rats at a dose of 0.5 mg/kg orally; format: ADME, organism-based; parameters: dose 0.5 mg/kg, route oral; settings: rat, in vivo, po
[3] = Area under curve after administration to rats at a dose of 0.2 mg/kg intravenously; format: ADME, organism-based; parameters: dose 0.2 mg/kg, route intravenous; settings: rat, in vivo, iv
[4] = biological target: T1, Amyloid-beta precursor protein (Homo sapiens, UniProt P05067); test: Inhibitory concentration against beta-amyloid-42 (Abeta42) secretion was evaluated in human neuroglioma cells (H4-APP695NL); format: functional, cell-based
How it was run: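 H4-APP695NL human neuroglioma cells (APP695 Swedish K595N/M596L) seeded at 2 × 10^5/well and grown 24 h to confluence. Increasing compound concentrations added overnight; DMSO 1% as vehicle. Supernatant Aβ42 or Aβ40 measured by electrochemiluminescence immunoassay: biotinylated 4G8 plus C-terminus-specific rabbit antibodies, captured on streptavidin beads.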
Target sequence in this assay (P05067 18-770 limits assumed): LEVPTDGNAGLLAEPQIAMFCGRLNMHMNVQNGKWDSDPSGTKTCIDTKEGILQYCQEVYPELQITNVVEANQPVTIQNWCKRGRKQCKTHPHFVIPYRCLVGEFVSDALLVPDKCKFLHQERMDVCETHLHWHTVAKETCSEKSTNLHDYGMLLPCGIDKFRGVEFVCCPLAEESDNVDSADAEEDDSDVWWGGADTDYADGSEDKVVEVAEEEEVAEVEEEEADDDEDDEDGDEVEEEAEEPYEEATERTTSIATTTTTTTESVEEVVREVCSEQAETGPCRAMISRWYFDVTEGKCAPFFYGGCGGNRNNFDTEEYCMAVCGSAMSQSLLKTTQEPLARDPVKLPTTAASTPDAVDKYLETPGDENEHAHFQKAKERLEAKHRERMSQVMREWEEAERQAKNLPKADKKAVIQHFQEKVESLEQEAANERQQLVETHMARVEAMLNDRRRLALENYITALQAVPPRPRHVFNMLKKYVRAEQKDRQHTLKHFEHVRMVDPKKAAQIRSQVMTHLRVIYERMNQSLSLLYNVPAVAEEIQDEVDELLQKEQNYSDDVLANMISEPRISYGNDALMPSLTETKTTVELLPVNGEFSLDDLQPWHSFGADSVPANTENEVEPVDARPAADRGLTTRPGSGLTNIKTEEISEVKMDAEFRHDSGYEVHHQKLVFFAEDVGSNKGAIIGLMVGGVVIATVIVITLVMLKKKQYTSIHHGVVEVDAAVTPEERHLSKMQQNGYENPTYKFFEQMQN

[5] = Maximal concentration in rats after 0.2 mg/kg intravenous dose; format: ADME, organism-based; parameters: dose 0.2 mg/kg, route intravenous; settings: rat, in vivo
[6] = Total body clearance after administration to rats at a dose of 0.2 mg/kg intravenously; format: ADME, organism-based; parameters: dose 0.2 mg/kg, route intravenous; settings: rat, in vivo, iv
[7] = Time to achieve maximal concentration in rats after 0.5 mg/kg oral dose; format: ADME, organism-based; parameters: dose 0.5 mg/kg, route oral; settings: rat, in vivo
[8] = Time to achieve maximal concentration in rats after 0.2 mg/kg intravenous dose; format: ADME, organism-based; parameters: dose 0.2 mg/kg, route intravenous; settings: rat, in vivo
[9] = biological target: T1, Amyloid-beta precursor protein; settings: at 100 µM
Target sequence in this assay (P05067 whole entry): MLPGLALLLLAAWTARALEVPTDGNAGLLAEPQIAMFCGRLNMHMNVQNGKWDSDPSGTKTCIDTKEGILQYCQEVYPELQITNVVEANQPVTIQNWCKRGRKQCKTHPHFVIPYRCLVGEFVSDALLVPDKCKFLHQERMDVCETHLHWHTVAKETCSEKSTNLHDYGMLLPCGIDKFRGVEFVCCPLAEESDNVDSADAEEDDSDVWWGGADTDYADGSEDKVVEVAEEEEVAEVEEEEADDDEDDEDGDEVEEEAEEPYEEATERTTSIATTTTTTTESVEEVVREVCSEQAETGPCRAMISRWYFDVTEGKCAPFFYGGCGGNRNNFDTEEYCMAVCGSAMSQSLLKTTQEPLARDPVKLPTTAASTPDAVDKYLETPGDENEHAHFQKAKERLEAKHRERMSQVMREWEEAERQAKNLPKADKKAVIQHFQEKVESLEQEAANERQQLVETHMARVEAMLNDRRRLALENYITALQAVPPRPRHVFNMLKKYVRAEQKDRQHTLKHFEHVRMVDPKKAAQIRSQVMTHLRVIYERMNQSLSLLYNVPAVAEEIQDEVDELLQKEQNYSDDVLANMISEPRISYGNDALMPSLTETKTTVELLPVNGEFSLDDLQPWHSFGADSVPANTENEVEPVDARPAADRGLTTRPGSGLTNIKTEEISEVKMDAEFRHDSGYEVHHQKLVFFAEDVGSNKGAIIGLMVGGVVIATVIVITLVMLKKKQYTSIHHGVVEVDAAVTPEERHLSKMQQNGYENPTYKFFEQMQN

Sequence of Cytochrome P450 2C9 (P11712 whole entry, canonical isoform): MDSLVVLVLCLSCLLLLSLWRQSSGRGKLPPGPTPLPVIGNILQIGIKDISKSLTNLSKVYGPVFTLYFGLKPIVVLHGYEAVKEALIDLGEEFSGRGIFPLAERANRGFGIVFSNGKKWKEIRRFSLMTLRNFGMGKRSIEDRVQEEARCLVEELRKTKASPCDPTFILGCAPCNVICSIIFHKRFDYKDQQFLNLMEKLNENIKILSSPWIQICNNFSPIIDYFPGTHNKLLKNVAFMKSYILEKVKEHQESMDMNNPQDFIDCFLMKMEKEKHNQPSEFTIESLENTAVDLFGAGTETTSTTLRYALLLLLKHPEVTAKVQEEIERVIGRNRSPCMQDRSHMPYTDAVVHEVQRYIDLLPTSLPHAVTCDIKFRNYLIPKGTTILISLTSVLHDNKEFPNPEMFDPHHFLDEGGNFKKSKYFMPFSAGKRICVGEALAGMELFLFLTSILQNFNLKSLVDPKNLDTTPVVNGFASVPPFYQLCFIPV

Structure (SMILES): O=C(O)C1(c2ccc(-c3ccc(OC4CCC(C(F)(F)F)CC4)cc3)c(F)c2)CC1 (stereo not given)
- pIC50 (Cytochrome P450 2C9): 4.75
- Cmax [1]: 300 ng/mL
- AUC [2]: 6 µg/h/mL
- AUC [3]: 11 µg/h/mL
- pIC50 [4]: 4.70
- Cmax [5]: 600 ng/mL
- Clearance [6]: 0.313 mL/min/kg
- Tmax [7]: 8 h
- Tmax [8]: 0.25 h
- inhibition [9]: 70%

Reference: ChEMBL document CHEMBL1141070, “Synthesis and biological activity of flurbiprofen analogues as selective inhibitors of beta-amyloid(1)(-)(42) secretion” (J Med Chem, 2005)
